HCV NS3 hel inh – inhibitors of HCV NS3 helicase, primary screen, biochemical, Cy5 molecular beacon fluorescence; 290,000 compounds, 0.56% hits; inhibition, % at 10.9 µM; NS3 helicase DNA unwinding; AID 1800, 2009;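 active = inhibition above the mean of all tested compounds plus 3 SD, set per campaign, cut at about 35% in these data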;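 note: 0% = DMSO wells and 100% = thioflavine S control wells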
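Control set: DMSO versus 110 µM thioflavine S; Material: NS3 helicase fragment of HCV; Measured by: Cy5 fluorescence at 0 and 60 min, beacon hairpin quenching; Read-out basis: percent inhibition from t60/t0 fluorescence ratio; Times: reaction time 60 min, 25 °C; Repeats: single replicate; Compound dosing: single dose, 10.9 µM nominal final, DMSO 0.8% final.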
HSF1 inh – HSF1 inhibitors in luciferase reporter cells, primary screen, cell-based, NIH3T3, luminescence. NIH3T3-HGL HSE-luciferase, MG132-induced, luminescence 8 h; hits give low values. activity change, negative = inhibition, % at 7.5 µM (by protocol). 300,000 compounds, 0.77% hits. AID 2098, 2009;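 active = more than half of replicate wells show activity change below -50%, luminescence cut by over half; inconclusive = some wells, but at most half, below -50%; inactive = no replicate well below -50%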;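 note: luciferase reports HSF-1 transcriptional activity via heat shock element; 0% = median of DMSO wells and -100% = zero luminescence signal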
Lipid droplet – inhibitors of hepatocyte lipid droplet formation, primary screen, imaging, high-throughput imaging, BODIPY stain. AML12 mouse hepatocytes, oleate lipid droplets. inhibition, % at 6.5 µM. 240,000 compounds, 0.4% hits;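 active = lipid droplet intensity inhibited by at least 50%, with more than 500 cells counted; inconclusive = wells with under 300 cells, treated as cytotoxic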
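Test system: AML12 hepatocytes (mouse); reagent: oleate loading, 100 µM; dosing: one dose, 6.5 µM compound; incubation: overnight exposure; signal: fluorescence imaging, 20x objective, two fields per well; read-out basis: % inhibition of corrected integrated BODIPY droplet signal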
HSF1 activator – HSF-1 activators, primary screen, NIH3T3-HGL cells, MG132 stress, luminescence, single point; NIH3T3-HGL HSF-1 luciferase reporter, 8 h; 100% = twice DMSO control signal; activation, % at 9 µM; 300,000 compounds, 1.7% hits;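 active = mean replicate activation of at least 50% with a set share of replicates each reaching 50%; inconclusive = only one of those two conditions met; inactive = mean below 50% and too few replicates reaching it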;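 note: 0% = median of the neutral control wells and 100% = twice that signal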
HSP90 refold inh – HSP90 inhibitors, primary screen, cell lysate, luminescence | Rabbit reticulocyte lysate, luciferase refolding luminescence, 3 h | inhibition, % at 5.6 µM | 290,000 compounds, 0.91% hits | AID 1789, 2009;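 active = inhibition above the screen-wide mean plus 3 SD, computed separately per campaign, cut at about 16% in these data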;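 note: 0% = DMSO wells and 100% = 60 µM geldanamycin wells; inhibitors lower the luminescence because luciferase stays unfolded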
* marks the source's active call; other numbers are inactive results; ? = inconclusive; / = no result given. The list is not random: actives were taken first. Their share in the collection is about 3.8%.

SMILES | HCV NS3 hel inh | HSF1 inh | Lipid droplet | HSF1 activator | HSP90 refold inh
CCc1ccc(-n2c(=S)sc3c(=O)n(-c4ccccc4)c(SCC(=O)O)nc32)cc1 | 5 | 1 | -4 | -7 | 4
Cn1c2ccc(F)cc2c2ncn(CCN3CCOCC3)c(=O)c21 | 1 | 79 | -4 | 160* | 4
Cc1cc(C)c(OCC(=O)N/N=C/c2ccc3c(c2)OCO3)c(C)c1 | 6 | -5 | -7 | -12 | -1
O=C(OC1CCN(c2ncc(C(F)(F)F)cc2Cl)CC1)c1ccc(Cl)cc1 | 7 | -6 | / | -7 | -1
CC(=O)N(C)c1ccc(OCC(O)Cn2c3ccc(Cl)cc3c3cc(Cl)ccc32)cc1 (centres undefined) | -9 | 38 | -24 | 59* | 2
O=C(NCCC1=CCCCC1)c1ccc(F)cc1 | -4 | 6 | -22 | 43 | 38*
CCCCn1c(=O)[nH]c(=O)c2c1nc(-c1ccc(C(F)(F)F)cc1)n2C | -14 | 4 | 18 | 11 | 0
CCCOc1ccccc1C(=O)N(Cc1ccco1)C1CCS(=O)(=O)C1 (centres undefined) | 6 | -2 | / | -5 | 3
O=c1c2c(-c3ccccc3)csc2nc2n1CCC2 | -9 | -4 | 13 | -14 | 2
Cc1cc(/C=C2/C(=O)N(C)C(=S)N2C)ccc1N1CCCC1 | -3 | 39 | 0 | 74* | -4
N=C1S/C(=C\c2ccc(-c3cccc(Cl)c3)o2)C(=O)N1c1nccs1 | 15 | 211 | -80 | 223* | 0
CCCC(=O)Nc1sc(C(=O)Nc2cccc(N)c2)c(C)c1C(=O)OC | 2 | -67* | 31 | -71 | -2
CCc1nnc(NC(=O)CCC(=O)NC2CCCCCC2)s1 | 5 | 0 | -8 | 1 | 3
Cc1ccc(C=Nc2ccccc2C(N)=O)s1 | 11 | 32 | ? | 63* | 1
COc1cc(C2CC(c3cccs3)=NN2C(=O)CCl)ccc1OC(F)F (centres undefined) | -12 | -67* | 0 | -72 | 3
c1ccc2c(Nc3nc(N4CCOCC4)c4ccccc4n3)cccc2c1 | -46 | -11 | -38 | 20 | 3
O=C(c1ccc2c(c1)OCCO2)N1CCN(c2ccc([N+](=O)[O-])cc2)CC1 | 7 | 0 | 0 | 0 | 6
COc1ccc(-n2ccc(-c3nn(-c4cccc(C(F)(F)F)c4)ccc3=O)n2)cc1 | 3 | 1 | 10 | 3 | 0
COC(=O)c1ccc(NC(=O)c2cc[n+](Cc3ccccc3)cc2)cc1 | -8 | -1 | 2 | -6 | 6
CCN1C(=O)/C(=C2\SC(=S)N(CCCOC)C2=O)c2ccccc21 | 0 | 6 | / | -9 | 2
O=C1CNC(=S)N1c1nc(-c2ccccc2)cs1 | 0 | 26 | 0 | 52* | -3
Cc1ccc2c(c1)N(CCC(=O)NCCCN1CCCC1)C(=O)C(C)O2 (centres undefined) | -5 | -6 | -4 | 28 | -3
O=C(NCc1cccnc1)c1ccc(Br)s1 | -12 | / | -14 | / | 4
CCCCOc1ccc(N2CC(C(=O)NCCc3ccc(OC)c(OC)c3)CC2=O)cc1 (centres undefined) | 1 | -82* | -23 | -87 | 1
Cc1nnc(SCC2=C(C(=O)O)N3C(=O)C(NC(=O)c4cccc(F)c4F)C3SC2)s1 (centres undefined) | 26 | 24 | 4 | 63* | 3
SMILES | HCV NS3 hel inh | HSF1 inh | Lipid droplet | HSF1 activator | HSP90 refold inh
Cc1ccc(C(=O)Nc2cccc(Oc3ccccc3)c2)o1 | -5 | 22 | -4 | 58* | 8
CC(=O)Nc1ccc(NC(=O)c2ccco2)cc1 | -14 | -3 | -1 | -3 | 1
COc1cccc(N2CC(C(=O)Nc3nnc(SCCC4OCCO4)s3)CC2=O)c1 (centres undefined) | 6 | -35 | 18 | -45 | 4
O=C1c2ccccc2NC(c2ccc(O)cc2)N1Cc1ccco1 (centres undefined) | 5 | 9 | -6 | 20 | -1
Cc1ccc(-n2cc(CN3CCNC(=O)CC3)c(-c3cccc(C)c3)n2)cc1 | -13 | / | -10 | / | -2
CC(C)N(CCNC(=O)c1oc(=O)c2ccccc2c1-c1ccccc1)Cc1ccco1 | -2 | 3 | -22 | 21 | 0
CC1(C)S[C@@H]2C(C(=O)OCc3ccccc3)NC(=O)N2C1C(=O)OCc1ccccc1 (some centres undefined) | / | 5 | / | -3 | /
O=C(CSc1c2c(nc3cc(Cl)ccc13)CCCC2)NCCN1CCOCC1 | 0 | 43 | -37 | 65* | 6
Cc1[nH]c2ccccc2c1C(=O)Cn1c(=O)oc2ccccc21 | 4 | 33 | -12 | 76* | 3
O=C(CCl)Nc1cc(SCC(O)CO)cc([N+](=O)[O-])c1 (centres undefined) | 0 | -71* | -96 | -73 | 4
CCCc1nnc(NC(=O)CCC(=O)N2CCN(S(=O)(=O)c3ccc(F)cc3)CC2)s1 | 1 | -86* | -18 | -88 | 0
Cc1ccc(N(CCCCN2C(=O)c3ccccc3C2=O)C(=O)c2cccc([N+](=O)[O-])c2)cc1 | -9 | 35 | / | 70* | 2
Cn1ccnc1Sc1cc(NCCCO)c([N+](=O)[O-])c2nonc12 | -3 | -95* | 9 | -96 | 1
Cc1ccc(SCC(=O)Nc2ccc(-c3nnc(-c4ccco4)o3)cc2)cc1 | -11 | 44 | / | 78* | -1
c1ccc(Cn2ccc(-c3cnc(-c4ccccc4)s3)n2)cc1 | -1 | 36 | 9 | 74* | 1
Cc1cccc(C)c1NC(=O)Cn1cc(C=O)c2ccccc21 | 4 | -5 | -1 | -4 | -4
CC1(C)CC(=O)C(C2C3=C(CC(C)(C)CC3=O)OC3=C2C(=O)CC(C)(C)C3)=C(O)C1 | -9 | 23 | -13 | 67* | -9
CCCOc1ccc(C(=O)NNC(=S)NC(=O)c2cccs2)cc1 | 34 | -55* | -4 | -62 | -8
COc1ccc(NC(=O)/C(Cl)=C(/Cl)S(=O)Cc2ccccc2)cn1 (centres undefined) | 1 | -93* | -25 | -93 | 6
O=C(CN1C(=O)C2C3C=CC(C4CC34)C2C1=O)Nc1cnc2ccccc2c1 (centres undefined) | -1 | 5 | 2 | 14 | -6
Cc1ccc(CNC(=O)CSc2c3c(nc4cc(Cl)ccc24)CCCC3)o1 | 15 | 44 | -4 | 65* | 2
CCC(c1nnnn1Cc1ccco1)N(Cc1ccccc1OC)Cc1cc2cc(C)ccc2[nH]c1=O (centres undefined) | 13 | 88 | / | 89* | 0
COc1ccc(CCNS(=O)(=O)c2c(C)nc3scc(C)n3c2=O)cc1OC | 9 | -1 | -1 | -1 | -5
Cc1csc(NC(=O)CSc2nc(=O)n(CCN(C)C)c3c2CCCC3)n1 | / | -4 | / | -5 | /
O=C(NCCc1cccc(Cl)c1)c1cc2ccccc2oc1=O | 12 | 187 | -6 | 278* | -5

Compound activity from PubChem.
